Screening results: PubChem, several laboratories
Shown are actives, neighbours in structure and some others; about 3.1% of the full set was active somewhere.
rCAG binder – molecules binding r(CAG) RNA repeats. AID 651821. actives 1.3% (n = 370,000). inhibition, % at 3 µM. r(CAG) RNA repeat, TO-PRO-1 dye displacement fluorescence;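 active = inhibition above the plate cutoff, the mean of all test compounds on that plate plus 3 SD, cut at about 35% in these data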;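 also: higher means more dye released from RNA so lower well fluorescence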
CSN deneddyl inh – inhibitors of human CSN-mediated cullin deneddylation | Q92905 | Purified CSN, SCF-Nedd8-OG deneddylation, fluorescence polarization | inhibition, % at 12.5 µM | actives 0.38% (n = 360,000) | AID 651999;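 active = pattern-corrected inhibition above about 35%, with an unprinted fluorescence ratio check between 0.5 and 1.5, limit read from the data, passing the limit was not always enough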
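Assay system: Purified human Csn5 enzyme expressed in HEK293T cells | Amount: Enzyme 0.24 nM | Measured by: Fluorescence polarization readout | Medium: Tris/NaCl/DTT buffer, pH 7.5 | Compound dosing: One concentration, 12.5 µM, 0.25% DMSO | Times: 90 min incubation of compound, enzyme and substrate at room temperature | Control set: no-enzyme wells high, enzyme-with-substrate wells low | Read-out: % inhibition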
ATG4B inh – ATG4B (human) cysteine protease inhibition | inhibition, % at 8.33 µM | AID 504462 | Q9Y4P1 | actives 0.51% (n = 340,000) | ATG4B cleavage of LC3-PLA2, NBD-HPC fluorescence, 1 h; in the data active = inhibition above about 40%
UHRF1 binding – human UHRF1 methylated DNA binding inhibitors | Q96T88 | UHRF1 binding to methylated oligo, TR-FRET | inhibition, % at 4.4 µM | actives 0.75% (n = 370,000) | AID 687016;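 also: UHRF1 SRA domain binding a hemimethylated CpG hairpin DNA probe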
MBD2 inh – MBD2-methylated oligo binding inhibition | inhibition, % at 4.4 µM | AID 686964 | TR-FRET, MBD2 binding to methylated oligonucleotide | actives 0.31% (n = 370,000); in the data active = inhibition above about 13%
Target sequence (Q9UBB5 whole entry, looked up): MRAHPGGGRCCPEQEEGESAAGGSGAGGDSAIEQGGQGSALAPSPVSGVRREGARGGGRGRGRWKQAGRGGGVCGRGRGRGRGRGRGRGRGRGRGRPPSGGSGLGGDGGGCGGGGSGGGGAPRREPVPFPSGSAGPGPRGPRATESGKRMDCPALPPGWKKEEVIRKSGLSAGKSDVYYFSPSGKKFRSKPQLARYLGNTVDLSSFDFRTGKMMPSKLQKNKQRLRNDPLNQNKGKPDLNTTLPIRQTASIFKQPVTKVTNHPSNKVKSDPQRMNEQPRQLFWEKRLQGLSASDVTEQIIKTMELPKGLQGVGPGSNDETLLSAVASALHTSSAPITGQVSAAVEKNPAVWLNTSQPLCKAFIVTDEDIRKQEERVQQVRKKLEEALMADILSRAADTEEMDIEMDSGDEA
LEDGF integ inh – blocks HIV-1 LEDGF/p75-dependent DNA integration; TR-FRET IN-LEDGF/p75 DNA integration, Eu/Cy5; inhibition, % at 3.7 µM; actives 0.64% (n = 370,000); AID 743269;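 active = inhibition above the screen-wide mean plus 3 SD, cut at about 13% in these data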;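 also: signal is the Cy5 over europium emission ratio at 671 and 618 nm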
UHRF1 ctr MBD2 – UHRF1 methyl-oligo binding inhibition as MBD2 counter-screen. shares compounds with MBD2 inh. UHRF1 binding to methylated oligonucleotide, TR-FRET. inhibition, % at 4.4 µM. actives 25% (n = 1,000). AID 720530;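 also: UHRF1 SRA domain binding a labeled hemimethylated CpG hairpin DNA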
MBD2 DBD conf – MBD2-DBD methyl-DNA binding inhibition, TR-FRET confirmation; shares compounds with MBD2 inh; TR-FRET MBD2-DBD binding to methylated oligonucleotide; inhibition, % at 4.4 µM; actives 26% (n = 1,000); AID 720531; in the data active = inhibition above about 14%
Hits are given with their value; i = inactive; nt = not tested or not shown. Rule as the data show it, unless noted: active = inhibition above about 21%; inactive = the rest.

SMILES | rCAG binder | CSN deneddyl inh | ATG4B inh | UHRF1 binding | MBD2 inh | LEDGF integ inh | UHRF1 ctr MBD2 | MBD2 DBD conf
CCN(CC)CCCNc1nc2cc(OC)c(OC)cc2c2nc(-c3ccccc3)nn12 | i | i | i | 35 | 35 | i | 56 | 57
CCc1nnc(NC(=O)CN2CCN(Cc3ccccc3Cl)CC2)s1 | i | i | i | i | 17 | i | i | i
CC(C)(C)CC(=O)NC(=S)Nc1ccccc1C(F)(F)F | i | i | i | 23 | 16 | i | i | i
C=CCN1[C@H](C#N)[C@@H](c2ccc(C#Cc3cccnc3)cc2)[C@H]1CO | i | nt | nt | i | i | i | nt | nt
CCOC(=O)c1ccc(CC2S/C(=C(\C#N)C(C)=O)NC2=O)cc1 (stereo unspecified) | i | i | i | i | i | i | nt | nt
COc1cc2nc(NCCCN3CCN(C)CC3)n3nc(-c4ccccc4)nc3c2cc1OC | i | i | i | 49 | 48 | i | 41 | 42
CCOC(=O)[C@]12CCC=C1N(CCC1=CCCCC1)C(=O)[C@H](CC(=O)N1CCC(c3ccccc3)CC1)C2 | i | i | nt | i | i | i | nt | nt
CCOC(=O)N1CCN(C(=O)C[C@@H]2C[C@@]3(C(=O)OCC)CCCC=C3N(CCC3=CCCCC3)C2=O)CC1 | i | i | nt | i | 20 | i | i | i
Cc1ccccc1NC(=O)Cc1nc(COC(=O)CC(C)c2ccccc2)cs1 (stereo unspecified) | i | i | i | i | 20 | i | i | i
CC(=O)C1C(c2ccc(F)c(F)c2)NC(=O)NC1(O)C(F)(F)F (stereo unspecified) | i | i | i | i | 24.4 | i | i | i
C#CCOCCOCCOCCNc1nc(N2CCN(C(=O)[C@H]([C@@H](C)CC)n3cc(CCC(=O)O)nn3)CC2)nc(N2CCN(C(=O)[C@H](CCCCN)n3cc(CCCC)nn3)CC2)n1 | i | i | i | i | 24.6 | i | i | i
COC(=O)C1CN(Cc2cn(Cc3ccc(OC)cc3)nn2)CCS(=O)(=O)N1Cc1ccc(C)cc1 (stereo unspecified) | i | nt | nt | i | i | i | nt | nt
CC(=O)OC12CCCN(C1)/C(=C/c1cccnc1)C2 (stereo unspecified) | i | nt | nt | i | i | i | nt | nt
CCn1nc(C(=O)NNC(=O)c2ccccc2)c2ccccc2c1=O | i | i | i | i | 24 | i | i | i
CN1CCCCC(NC(=O)CCl)C1=O (stereo unspecified) | i | nt | nt | i | i | i | nt | nt
CCC1Nc2ncnc(N3CCCCC3)c2N(Cc2ccc(C)cc2)C1=O (stereo unspecified) | i | i | i | i | i | i | nt | nt
CCNC(=S)NNC(=O)c1cc(-c2cccc(OCC)c2)nc2ccccc12 | i | i | i | i | i | i | nt | nt
COc1ccc(C(C(=O)N(C)C2CCCC2)N(Cc2ccc(F)cc2)C(=O)c2sccc2Cl)cc1OC (stereo unspecified) | i | nt | nt | i | i | i | nt | nt
O=C(Nc1ccc(F)cc1)OCc1cn(Cc2cc(F)ccc2F)nn1 | i | nt | nt | i | i | i | nt | nt
Cc1nc(N2CCN(C(=O)C3CCCCC3)CC2)c2c3c(sc2n1)CCCC3 | nt | nt | nt | i | i | i | nt | nt
O=c1c([N+](=O)[O-])c(Cl)c2ccccc2n1Cc1ccccc1 | nt | nt | nt | i | i | i | nt | nt
N=C1C(c2nc3ccccc3s2)=C(O)CN1NC(=O)c1c[nH]c2ccccc12 | i | i | i | i | 15 | i | i | 22
Cc1cccc(N2CC(C(=O)Nc3cccc(S(=O)(=O)N4CCCCC4)c3)CC2=O)c1C (stereo unspecified) | i | i | i | i | 81 | i | i | i
